# Reference: ChEMBL document CHEMBL4308887, “Synthesis and biological evaluation of clovamide analogues with catechol functionality as potent Parkinson's disease agents in vitro and in vivo” (Bioorg Med Chem Lett, 2019)
# Activity calls are given as the source filed them. No cut-off for these calls is given here.
# Legend:
# SH-SY5Y [1] = assay: Induction of apoptosis in non-stimulated human SH-SY5Y cells assessed as necrotic cells at 10 uM measured after 6 hrs by Annexin V-FITC/propidium iodide staining based flow cytometry (reference value: 0.6%); assay type: cell-based
# Mus musculus = assay: Anti-parkinson's activity in MPTP-induced C57Bl/6 mouse model of Parkinson's disease assessed as decrease in ratio of Bax/Bcl2 expression in substantia nigra at 10 to 20 mg/kg, ig pretreated for 10 days followed by MPTP challenge measured 10 days post MPTP addition by Western blot analysis; assay type: functional, organism-based
# In short: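 Substantia nigra from MPTP mice. Bax, Bcl-2 and cleaved caspase-3 measured by western blot, with Bcl-2/Bax ratio by densitometry. Mean ± S.D., n = 6 mice/group.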
# [2] = Activation of PI3K/Akt/mTOR signaling in human SH-SY5Y cells assessed as up regulation of H2O2-induced HO-1 expression at 1 uM preincubated for 6 hrs followed by H2O2 addition and after 24 hrs by Western blot analysis (reference value: 181.53 +/- 24.67%); assay type: cell-based
# In short: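 SH-SY5Y cells pretreated 6 h with 1 (1 or 10 μM), then exposed to 600 μM H₂O₂ for 24 h. HO-1 measured by western blot with densitometry and expressed as % of control. Mean ± S.E.M., three independent experiments.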
# SH-SY5Y [3] = assay: Induction of apoptosis in non-stimulated human SH-SY5Y cells assessed as effect on cleaved caspase3 expression at 1 to 10 uM measured after 6 hrs by Western blot analysis; assay type: cell-based
# In short: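 Bax, Bcl-2 and cleaved caspase-3 measured by western blot in SH-SY5Y cells given 1 alone, with β-actin as internal standard. Mean ± S.E.M. of three independent experiments.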
# [4] = Activation of PI3K/Akt/mTOR signaling in human SH-SY5Y cells assessed as up regulation of H2O2-induced HO-1 expression at 10 uM preincubated for 6 hrs followed by H2O2 addition and after 24 hrs in presence of p38 MAPK inhibitor SB203580 by Western blot analysis; assay type: cell-based
# In short: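 SH-SY5Y cells preincubated 1 h with one inhibitor: SB203580 10 μM, LY294002 5 μM, U0126 10 μM, SP600125 5 μM or rapamycin 100 nM. Then 1 (10 μM) for 6 h, then 600 μM H₂O₂. HO-1 measured by western blot and densitometry. Mean ± S.E.M., three independent experiments.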
smiles,measurement,setting,value
COC(=O)[C@H](Cc1ccccc1)NC(=O)/C=C/c1ccc(O)c(O)c1 [N-CAFFEOYL-PHENYLALANINE METHYL ESTER],Activity,SH-SY5Y [1],1.1%
same,Activity,Mus musculus,Active
same,Activity,[2],274%
same,Activity,SH-SY5Y [3],Non-Toxic
same,Activity,[4],Active
